The values below come from ChEMBL document CHEMBL4152368, “Novel 4-(2-pyrimidinylamino)benzamide derivatives as potent hedgehog signaling pathway inhibitors” (Bioorg Med Chem, 2018).

Data set [1] is described as follows: Inhibition of Hedgehog signaling pathway in mouse NIH/3T3 cells assessed as reduction in Sonic hedgehog-induced Gli luciferase activity after 48 hrs by Dual-luciferase reporter gene assay. Type of data set: cell-based. The conditions noted are these: NIH3T3, 48 h. The procedure, abridged:
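NIH3T3 cells stably carrying a Gli-luciferase reporter were grown in DMEM/10% FBS with 1 μg/mL puromycin. They were seeded at 2×10⁴ cells/well and cultured overnight at 37 °C, 5% CO₂. Compounds were added as 8-point serial dilutions (0.05–300 nM) in 0.5% FBS with 0.7 μg/mL Sonic Hh agonist, n = 4 wells, for 48 h. Controls were 0.1% DMSO with or without Shh. Read-out was the Firefly/Renilla luciferase ratio.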
In general terms: In a reporter assay the amount or activity of a reporter protein is the signal.

Data set [2] is described as follows: Cmax in Sprague-Dawley rat at 1 mg/kg, iv by LC/MS/MS analysis. Type of data set: ADME, organism-based. Also noted: dose 1 mg/kg, route intravenous. To be noted: in vivo. The procedure, abridged: (§1)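 Male SD rats (3; 180–240 g) received a single 1 mg/kg iv dose at a dosing volume of 5 mL/kg. Blood was sampled at 2, 5, 15 and 30 min and at 1, 2, 4, 6, 8, 10 and 24 h, then centrifuged for 5 min at 4 °C. Plasma underwent protein precipitation and LC/MS/MS in SRM mode with an internal standard. Parameters were derived by noncompartmental analysis.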

Data set [3] in a line: AUC in Sprague-Dawley rat at 1 mg/kg, iv by LC/MS/MS analysis. It is filed as ADME, organism-based. The conditions noted are these: in vivo. In short, it runs like this: as §1
A short description of data set [4]: Apparent volume of distribution in Sprague-Dawley rat at 1 mg/kg, iv by LC/MS/MS analysis. Type of data set: ADME, organism-based. To be noted: in vivo, read-out: Vz. In short, it runs like this:
as §1

Data set [5] can be described thus: Clearance in Sprague-Dawley rat at 1 mg/kg, iv by LC/MS/MS analysis. Type of data set: ADME, organism-based. The conditions noted are these: in vivo. The procedure, abridged:
as §1

The nature of data set [6]: Half life in Sprague-Dawley rat at 1 mg/kg, iv by LC/MS/MS analysis. It is filed as ADME, organism-based. To be noted: in vivo. In short, it runs like this:
as §1

Consider `Cc1ccc(CN2CCCC2)cc1NC(=O)c1ccc(Nc2ncc(C)c(-n3ccnc3)n2)cc1`, for which the 50% inhibitory concentration (IC50) in data set [1] came to 21.1 nM.

`Cc1ccc(OCCN2CCOCC2)cc1NC(=O)c1ccc(Nc2ncc(C)c(-c3ccccc3)n2)cc1`: the IC50 in data set [1] is 4.28 nM. In addition, in data set [2], the Cmax turned out to be 863 ng/mL. Besides, the AUC in data set [3] is 787 ng·h/mL. Moreover, in data set [4], the Vd was 2.75 L/kg. In addition, the clearance in data set [5] was 21.5 mL/min/kg. The molecule further had a half-life in data set [6] of 86.4 min.

With `Cc1ccc(CN2CCOCC2)cc1NC(=O)c1ccc(Nc2ncc(C)c(-c3ccccn3)n2)cc1`, the 50% inhibitory concentration (IC50) in data set [1] worked out at 1.89 nM. The highest level in data set [2] (Cmax) was 1540 ng/mL. Besides, the AUC in data set [3] came to 1370 ng·h/mL. Besides, the Vd in data set [4] was found to be 0.888 L/kg. The same molecule gave a clearance in data set [5] of 12.3 mL/min/kg. The half-life in data set [6] was 50.4 min.

Take `Cc1ccc(OCCN(C)C)cc1NC(=O)c1ccc(Nc2ncc(C)c(-c3ccc(OC(F)(F)F)cc3)n2)cc1`: the half-inhibitory concentration (IC50) in data set [1] came to 1.07 nM.

Regarding `Cc1ccc(CN2CCOCC2)cc1NC(=O)c1ccc(Nc2nccc(-c3cccnc3)n2)cc1`, in data set [1], the half-inhibitory concentration (IC50) came to 29 nM. The molecule further gave a Cmax in data set [2] of 2520 ng/mL. This molecule displayed an area under the curve (AUC) in data set [3] of 521 ng·h/mL. For the same molecule, the Vd in data set [4] turned out to be 0.7 L/kg. Moreover, the clearance in data set [5] is 33.6 mL/min/kg. The molecule also had a half-life in data set [6] of 15 min.

Consider `CCc1cnc(Nc2ccc(C(=O)Nc3cc(CN4CCN(C)CC4)ccc3C)cc2)nc1-c1ccc(OC(F)(F)F)cc1`, for which the concentration for half-maximal inhibition (IC50) in data set [1] stood at 2.21 nM.

With `CCN(CC)CCCNC(=O)c1ccc(C)c(NC(=O)c2ccc(Nc3ncc(C)c(-c4ccc(OC(F)(F)F)cc4)n3)cc2)c1`, the half-maximal inhibitory concentration (IC50) in data set [1] is 0.62 nM.

With `Cc1ccc(OCCN2CCOCC2)cc1NC(=O)c1ccc(Nc2ncc(C)c(-c3ccc(OC(F)(F)F)cc3)n2)cc1`, the IC50 in data set [1] came to 2.45 nM.

Take `Cc1ccc(CN2CCN(C)CC2)cc1NC(=O)c1ccc(Nc2ncc(C)c(-c3ccccn3)n2)cc1`: the 50% inhibitory concentration (IC50) in data set [1] was determined as 7.37 nM.

As for `Cc1ccc(CN2CCN(C)CC2)cc1NC(=O)c1ccc(Nc2ncc(C3CC3)c(-c3ccc(OC(F)(F)F)cc3)n2)cc1`, the concentration for half-maximal inhibition (IC50) in data set [1] turned out to be 1.54 nM.

On to `Cc1ccc(CN2CCCCC2)cc1NC(=O)c1ccc(Nc2ncc(C)c(-c3ccccc3)n2)cc1`, for which the IC50 in data set [1] was 1.94 nM.

Regarding `Cc1ccc(OCCCN2CCOCC2)cc1NC(=O)c1ccc(Nc2ncc(C)c(-c3ccc(OC(F)(F)F)cc3)n2)cc1`, the half-maximal inhibitory concentration (IC50) in data set [1] was determined as 2.14 nM.

As usually defined, the IC50 is the concentration that inhibits the measured activity by half. As a reminder, the Cmax is the highest concentration seen after dosing. Broadly, the AUC is concentration integrated over time. Higher therefore signals high exposure. One may read the clearance as the rate of elimination divided by the concentration. By half-life is commonly meant how long it takes for the measured level to halve.
